pIC50: −log10 of the molar value. Active and inactive are the calls of the source. No cut-off for these calls is given here.
What was measured:
[1] = Selectivity index, ratio of IC50 for rat L6 cells to IC50 for chloroquine-resistant Plasmodium falciparum K1; assay type: toxicity, cell-based; details: read-out: Ratio IC50
Method in brief: (§1)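 Ratio of the L6 rat myoblast cytotoxicity IC50 to the IC50 against the parasite named in the line. Each IC50 is the average of duplicate determinations.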

[2] = Selectivity index, ratio of IC50 for rat L6 cells to IC50 for Leishmania donovani MHOM/SD/62/1S-CL2D; assay type: toxicity, cell-based; details: read-out: Ratio IC50; method in brief: as §1
[3] = tested on: Trypanosoma brucei rhodesiense; assay: Antitrypanosomal activity against Trypanosoma brucei rhodesiense STIB 900 infected acute mouse model assessed as survival time at 1 mg/kg, ip administered daily for 4 days; assay type: functional; details: route intraperitoneal
Method in brief: (§2)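 STIB900 acute mouse model of T. b. rhodesiense infection, with intraperitoneal dosing. Read-out is the average days of survival of treated mice. Cures are counted as mice that survive and stay parasite-free for 60 days.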

[4] = tested on: Trypanosoma brucei rhodesiense; assay: Antitrypanosomal activity against Trypanosoma brucei rhodesiense STIB 900 bloodstream trypomastigotes; assay type: functional, organism-based
Method in brief: (§3)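 IC50 values in µM, each the average of duplicate determinations. Parasites were T. b. rhodesiense STIB900 and axenic amastigotes of L. donovani MHOM/SD/62/1S-CL2D. Cytotoxicity was run on rat L6 myoblast cells.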

Leishmania donovani = assay: Antileishmanial activity against Leishmania donovani MHOM/SD/62/1S-CL2D axenic amastigotes; assay type: functional, organism-based; method in brief: as §3
[5] = tested on: Trypanosoma brucei rhodesiense; assay: Antitrypanosomal activity against Trypanosoma brucei rhodesiense STIB 900 infected acute mouse model assessed as survival time at 10 mg/kg, ip; assay type: functional; details: route intraperitoneal; method in brief: as §2
[6] = tested on: Trypanosoma brucei rhodesiense; assay: Antitrypanosomal activity against Trypanosoma brucei rhodesiense STIB 900 infected acute mouse model assessed as survival time at 5 mg/kg, ip administered daily for 4 days; assay type: functional; details: route intraperitoneal; method in brief: as §2
[7] = Selectivity index, ratio of IC50 for rat L6 cells to IC50 for Trypanosoma brucei rhodesiense STIB 900; assay type: toxicity, cell-based; details: read-out: Ratio IC50; method in brief: as §1
L6 = assay: Cytotoxicity against rat L6 cells; assay type: cell-based; method in brief: as §3
Plasmodium falciparum = assay: Antiplasmodial activity against chloroquine-resistant Plasmodium falciparum K1; assay type: functional, organism-based
Method in brief: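 In vitro IC50 against chloroquine-resistant P. falciparum K1, reported as the average of duplicate determinations.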

[8] = tested on: Trypanosoma brucei rhodesiense; assay: Antitrypanosomal activity against Trypanosoma brucei rhodesiense STIB 900 infected acute mouse model assessed as cured mouse at 5 mg/kg, ip daily for 4 days; assay type: functional, organism-based; design: dose 5 mg/kg
Method in brief: (§4)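 STIB900 acute mouse model of trypanosomiasis with intraperitoneal dosing. The regimens were daily for 4 days at 20, 5 or 1 mg/kg, or a single 10 mg/kg dose. A cure is a mouse that survives and is parasite-free for 60 days. Average days of survival are also recorded.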

[9] = tested on: Trypanosoma brucei rhodesiense; assay: Antitrypanosomal activity against Trypanosoma brucei rhodesiense STIB 900 infected acute mouse model assessed as cured mouse at 1 mg/kg, ip daily for 4 days; assay type: functional, organism-based; design: dose 1 mg/kg; method in brief: as §4
[10] = tested on: Trypanosoma brucei rhodesiense; assay: Antitrypanosomal activity against Trypanosoma brucei rhodesiense STIB 900 infected acute mouse model assessed as survival time at 20 mg/kg, ip administered daily for 4 days; assay type: functional; details: route intraperitoneal; method in brief: as §2
[11] = tested on: Trypanosoma brucei rhodesiense; assay: Antitrypanosomal activity against Trypanosoma brucei rhodesiense STIB 900 infected acute mouse model assessed as cured mouse at 20 mg/kg, ip daily for 4 days; assay type: functional, organism-based; design: dose 20 mg/kg; method in brief: as §4
[12] = tested on: Trypanosoma brucei rhodesiense; assay: Antitrypanosomal activity against Trypanosoma brucei rhodesiense STIB 900 infected acute mouse model assessed as survival time at 2 mg/kg, ip administered daily for 4 days; assay type: functional; details: route intraperitoneal
[13] = tested on: Trypanosoma brucei rhodesiense; assay: Antitrypanosomal activity against Trypanosoma brucei rhodesiense STIB 900 infected acute mouse model assessed as cured mouse at 8 mg/kg, ip daily for 4 days; assay type: functional, organism-based; design: dose 8 mg/kg
[14] = tested on: Trypanosoma brucei rhodesiense; assay: Antitrypanosomal activity against Trypanosoma brucei rhodesiense STIB 900 infected acute mouse model assessed as cured mouse at 2 mg/kg, ip daily for 4 days; assay type: functional, organism-based; design: dose 2 mg/kg
[15] = tested on: Trypanosoma brucei rhodesiense; assay: Antitrypanosomal activity against Trypanosoma brucei rhodesiense STIB 900 infected acute mouse model assessed as survival time at 8 mg/kg, ip administered daily for 4 days; assay type: functional; details: route intraperitoneal
[16] = tested on: Trypanosoma brucei rhodesiense; assay: Antitrypanosomal activity against Trypanosoma brucei rhodesiense STIB 900 infected acute mouse model assessed as cured mouse at 10 mg/kg, ip; assay type: functional, organism-based; design: dose 10 mg/kg; method in brief: as §4

SMILES | selectivity ratio [1] | selectivity ratio [2] | Survival [3] [days] | pIC50 [4] | pIC50 (Leishmania donovani) | Survival [5] [days] | Survival [6] [days] | selectivity ratio [7] | pIC50 (L6) | pIC50 (Plasmodium falciparum) | Activity [8] | Activity [9] | Survival [10] [days] | Activity [11] | Survival [12] [days] | Activity [13] | Activity [14] | Survival [15] [days] | Activity [16]
CC(C)NC(=N)c1ccc(-c2cc3ccc(C(=N)NC(C)C)cc3o2)c(O)c1 | > 307 | > 5 | >46.5 | 8.05 | 4.41 | >51.8 | >55.5 | > 20300 | < 3.74 | 6.22 |  |  |  |  |  |  |  |  | 
N=C(N)c1ccc(-c2cc3ccc(C(=N)N)cc3o2)cc1 | 267 | 0.3 | 26.5 | 8.15 | 5.51 | >39.5 | >60 | 114 | 6.10 | 8.52 | Active | inactive |  |  |  |  |  |  | 
CC(C)NC(=N)c1ccc(-c2cc3cc(C(=N)NC(C)C)cc(O)c3o2)cc1 | > 3300 | > 9 | >19.8 | 7.55 | 4.70 | >36.3 | >60 | > 6610 | < 3.73 | 7.25 | Active | inactive |  |  |  |  |  |  | 
CC(C)NC(=N)c1ccc(-c2cc3cc(C(=N)NC(C)C)cc(O)c3o2)c(O)c1 | > 577 | > 4 | 26.3 | 7.64 | 4.34 | >50.7 | >60 | > 7780 | < 3.75 | 6.51 | Active | inactive |  |  |  |  |  |  | 
N=C(N)c1ccc(-c2cc3cc(C(=N)N)cc(O)c3o2)c(O)c1 | 34 | 0.2 | >33.5 | 7.74 | 4.85 | >49.5 | >56.8 | 117 | 5.68 | 7.21 |  |  |  |  |  |  |  |  | 
N=C(N)c1ccc(O)c(-c2cc3cc(C(=N)N)ccc3o2)c1 | > 274 | > 11 | 26 | 8.30 | 4.70 | >51.5 | >60 | > 43400 | < 3.66 | 6.10 | Active | inactive |  |  |  |  |  |  | 
N=C(N)c1ccc(-c2cc3ccc(C(=N)N)cc3[nH]2)cc1 [DAPI] | 287 |  |  | 7.77 |  |  | >40.8 | 51 | 6.07 | 8.52 | inactive |  | >60 | Active |  |  |  |  | 
Oc1cc(C2=NCCN2)cc2cc(-c3ccc(C4=NCCN4)cc3)oc12 | > 9230 | > 27 | >39 | 8.40 | 5.13 | >51.3 | >49.8 | > 50800 | < 3.69 | 7.66 |  |  |  |  |  |  |  |  | 
Nc1nc(N)nc(Nc2ccc([As]3SCC(CO)S3)cc2)n1 (centres undefined) [MELARSOPROL] |  |  | >51.5 |  |  |  |  |  |  |  |  | Active |  |  | >60 | Active | Active | >60 | 
CC(C)NC(=N)c1ccc(-c2cc3cc(C(=N)NC(C)C)ccc3o2)c(O)c1 | > 6540 | > 101 | 18.5 | 7.68 | 5.74 | 26.8 | >50.5 | > 8710 | < 3.74 | 7.55 |  | inactive |  |  |  |  |  |  | inactive
N=C(N)c1ccc(-c2cc3cc(C(=N)N)cc(O)c3o2)cc1 | 3920 | 35 | >30.8 | 8.52 | 5.28 | >43 | >60 | 61300 | 3.74 | 7.33 | Active |  |  |  |  |  |  |  | 
COc1cc(C(=N)N)cc2cc(-c3ccc(C(=N)N)cc3)oc12 | 5120 | 10 | 27.3 | 8.22 | 5.52 | >44 | >60 | 5120 | 4.51 | 8.22 | Active | inactive |  |  |  |  |  |  | 
N=C(N)c1ccc(-c2cc3cc(C(=N)N)ccc3o2)c(O)c1 | 8320 | 19 | 34.8 | 8.70 | 5.74 | >55.3 | >54.5 | 16600 | 4.48 | 8.40 |  | inactive |  |  |  |  |  |  | 
Oc1ccc(C2=NCCN2)cc1-c1cc2ccc(C3=NCCN3)cc2o1 | > 1840 | > 6 |  | 7.08 | 4.46 |  | 14 | > 2280 | < 3.72 | 6.99 | inactive |  |  |  |  |  |  |  | 
N=C(N)c1cccc(-c2cc3ccc(C(=N)N)cc3o2)c1 | 32800 | 9 |  | 7.68 | 4.85 |  | 33 | 6240 | 3.88 | 8.40 | inactive |  |  |  |  |  |  |  | 
COc1cc(C2=NCCN2)cc2cc(-c3ccc(C4=NCCN4)cc3)oc12 | 622 | 5 |  | 6.91 | 5.35 |  |  | 160 | 4.70 | 7.49 |  |  | 11.5 | inactive |  |  |  |  | 
Oc1cc(C2=NCCN2)ccc1-c1cc2cc(C3=NCCN3)ccc2o1 | 25000 | 26 | 20 | 8.10 | 5.24 | 23.5 | >60 | 18800 | 3.82 | 8.22 |  | inactive |  |  |  |  |  |  | inactive
CC(C)NC(=N)c1ccc(-c2cc3cc(C(=N)NC(C)C)ccc3o2)cc1 | > 2710 | > 125 | 15.3 | 6.90 | 5.80 |  | >53 | > 1580 | < 3.70 | 7.14 |  | inactive |  |  |  |  |  |  | inactive
